Results: PMC2874112 (Bioconjugate chemistry, 2010)

Assays:
MCF-7 cells = test: Proliferation study; type: cell-based; conditions: tamoxifen-sensitive MCF7 cells, 1 nM estradiol, 7 days, MTT
Method in brief: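 MCF-7 cells were maintained in phenol red free DMEM F-12 HAM with glutamine, penicillin/streptomycin and 10% FBS at 37 °C under 5% CO2. […] Cell number was read by MTT. Two experiments were run, each in triplicate.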

[1] = molecular target: T1, ER alpha levels in MCF7 cells (Homo sapiens, UniProt P03372); test: Receptor stability study; type: cell-based; conditions: 24 hours, 10 nM estradiol, 100 nM fulvestrant, 10 μM OHT-6C-BODIPY
T1 sequence (P03372 1-595): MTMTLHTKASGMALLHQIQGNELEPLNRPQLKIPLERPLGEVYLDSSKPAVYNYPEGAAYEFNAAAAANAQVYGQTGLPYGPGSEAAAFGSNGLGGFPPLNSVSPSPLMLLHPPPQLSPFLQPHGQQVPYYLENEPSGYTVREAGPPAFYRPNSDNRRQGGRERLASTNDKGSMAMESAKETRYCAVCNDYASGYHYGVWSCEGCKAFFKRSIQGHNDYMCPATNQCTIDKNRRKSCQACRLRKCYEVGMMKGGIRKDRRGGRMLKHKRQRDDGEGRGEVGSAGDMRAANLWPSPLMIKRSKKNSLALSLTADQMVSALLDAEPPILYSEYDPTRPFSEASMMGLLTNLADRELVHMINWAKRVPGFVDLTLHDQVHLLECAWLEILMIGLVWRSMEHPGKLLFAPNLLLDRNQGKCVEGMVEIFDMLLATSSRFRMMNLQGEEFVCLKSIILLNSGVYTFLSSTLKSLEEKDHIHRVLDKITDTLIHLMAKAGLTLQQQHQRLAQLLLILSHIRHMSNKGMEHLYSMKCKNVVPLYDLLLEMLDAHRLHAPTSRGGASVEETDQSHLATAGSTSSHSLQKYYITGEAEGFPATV

Row | SMILES | Effect on estradiol-induced growth (MCF-7 cells) | Effect on cellular ER alpha levels [1]
1 | CC/C(=C(\c1ccc(O)cc1)c1ccc(OCCN(C)C)cc1)c1ccccc1 [OHT, 4-hydroxytamoxifen] | able to block estradiol-induced growth | –
2 | C[C@]12CC[C@@H]3c4ccc(O)cc4C[C@@H](CCCCCCCCC[S+]([O-])CCCC(F)(F)C(F)(F)F)[C@H]3[C@@H]1CC[C@@H]2O (some centres unmarked) [fulvestrant] | – | marked receptor downregulation
